In general, Inhibition refers to the drop in the measured response relative to a control, in per cent. What is called inhibition is the share of the control response that was lost under treatment. Higher therefore signals strong suppression.

In brackets after ≈: the same amount, converted by molar mass. Where only a bound is given, the exact number is not on record here.

One series concerns HeLa. The series can be described thus: Cytotoxicity concentration in HeLa cells. Type of series: cell-based. The following applies: human. An outline of the steps: (§1)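 HeLa monolayers were seeded at (1.0-1.3) × 10^5 cells/well, grown 24 h at 36 °C in 5% CO2 to 60–75% cover, then refed with maintenance medium (1-2% heat-inactivated FCS) containing two-fold serial compound dilutions made from a 200 μg/mL stock in Me2SO/medium, with final Me2SO ≤0.1%. Cells were challenged with 10-100 TCID50 virus, and CPE was read microscopically at 48 and 72 h. MIC50 was the lowest concentration giving ≥50% CPE reduction versus virus control. Cytotoxicity was the lowest concentration causing cell death, a growth change or a morphology change in uninfected cultures.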

In series [1] the test system is Coxsackievirus. Briefly: Ratio of the MIC50 of 6-(4-Nitro-phenoxy)-nicotinonitrile compared to compound obtained in the same test for coxsackie A21. It is filed as functional. An outline of the steps: (§2)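 Relative activity was calculated as the MIC50 of the positive control 5-cyano-2-(4-nitrophenoxy)pyridine divided by the MIC50 of the test compound. Both were measured in parallel in the same HeLa CPE test (48/72 h microscopic reading) against RV-1A, RV-2 or coxsackievirus A21.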

Series [2] relates to Coxsackievirus. The series can be described thus: Lowest concentration to reduce viral effect by 50% or more against coxsackie virus A21. Type of series: functional. An outline of the steps:
as §1

The subject of the next series is Echovirus. Briefly: Antiviral activity against Echo 12. Type of series: functional. In short, it runs like this: as §1
The next series relates to Mengo virus. The series can be described thus: Antiviral activity against mengo. The conditions noted are these: Cardiovirus A. It is filed as functional. In short, it runs like this:
as §1

The subject of series [3] is Enterovirus. The series can be described thus: Antiviral activity against rhinovirus RV-9. Type of series: functional. In short, it runs like this: as §1
Series [4] has as its system Enterovirus. The series can be described thus: Compound was evaluated for inhibition of rhinovirus RV-Hanks 75%. Type of series: functional.
In series [5] the test system is Enterovirus. Briefly: Antiviral activity against rhinovirus RV-10. It is filed as functional. An outline of the steps:
as §1

Series [6] has as its system Enterovirus. Briefly: Antiviral activity against rhinovirus RV-13. Type of series: functional. An outline of the steps: as §1
For series [7], the system named is Enterovirus. Briefly: Antiviral activity against rhinovirus RV-14. It is filed as functional. In short, it runs like this:
as §1

Series [8] concerns Enterovirus. The series can be described thus: Antiviral activity against rhinovirus RV-1B. Type of series: functional. An outline of the steps:
as §1

Series [9] has as its system Enterovirus. Briefly: Antiviral activity against rhinovirus RV-21. It is filed as functional. In short, it runs like this:
(§3)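 HeLa monolayers (1.0-1.3×10^5 cells/well, grown 24 h at 36 °C to 60-75% cover) refed with maintenance E-MEM (1-2% heat-inactivated FCS) holding two-fold serial dilutions from a 200 μg/mL DMSO stock (final DMSO ≤0.1%). Challenged with 10-100 TCID50 virus, 36 °C, 5% CO2. CPE read microscopically at 48 and 72 h. MIC50 is the lowest concentration cutting CPE ≥50% vs virus control.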

Series [10] has as its system Enterovirus. The series can be described thus: Antiviral activity against rhinovirus RV-29. It is filed as functional. In short, it runs like this:
as §1

Series [11] relates to Enterovirus. Briefly: Antiviral activity against rhinovirus RV-32. Type of series: functional. An outline of the steps:
as §1

Series [12] relates to Enterovirus. Briefly: Antiviral activity against rhinovirus RV-33. It is filed as functional. In short, it runs like this: as §1
In series [13] the test system is Enterovirus. Briefly: Antiviral activity against rhinovirus RV-39. Type of series: functional. In short, it runs like this:
as §1

The test system of series [14] is Enterovirus. Briefly: Antiviral activity against rhinovirus RV-4. Type of series: functional. In short, it runs like this: as §1
Series [15] deals with Enterovirus. The series can be described thus: Antiviral activity against rhinovirus RV-49. It is filed as functional. An outline of the steps: as §1
For series [16], the system named is Enterovirus. The series can be described thus: Antiviral activity against rhinovirus RV-Hanks. Type of series: functional. In short, it runs like this: as §1
Series [17] concerns Enterovirus. The series can be described thus: Antiviral activity against rhinovirus RV-55. Type of series: functional. In short, it runs like this: as §1
The subject of series [18] is Enterovirus. The series can be described thus: Antiviral activity against rhinovirus RV-64. Type of series: functional. In short, it runs like this: as §1
For series [19], the system named is Enterovirus. Briefly: Antiviral activity against rhinovirus RV-68. Type of series: functional. In short, it runs like this:
as §1

Series [20] relates to Enterovirus. Briefly: Antiviral activity against rhinovirus RV-74. It is filed as functional. In short, it runs like this:
as §1

Series [21] concerns Enterovirus. The series can be described thus: Antiviral activity against rhinovirus RV-8. Type of series: functional. An outline of the steps: as §1
Series [22] relates to Enterovirus. Briefly: Lowest concentration to reduce viral effect by 50% or more against Rhinovirus (RV)-2. It is filed as functional. An outline of the steps: as §1
Series [23] deals with Enterovirus. Briefly: Ratio of the MIC50 of 6-(4-Nitro-phenoxy)-nicotinonitrile compared to compound obtained in the same test for Rhinovirus (RV)-2. It is filed as functional. In short, it runs like this:
as §2

In series [24] the test system is Enterovirus. The series can be described thus: Lowest concentration to reduce viral effect by 50% or more against Rhinovirus (RV)-1A. It is filed as functional. In short, it runs like this: as §1
Series [25] relates to Enterovirus. Briefly: Ratio of the MIC50 of 6-(4-Nitro-phenoxy)-nicotinonitrile compared to compound obtained in the same test for Rhinovirus (RV)-1A. Type of series: functional. In short, it runs like this: as §2
Series [26] relates to Coxsackievirus. The series can be described thus: Antiviral activity against coxsackie B4. Type of series: functional. An outline of the steps:
as §1

Series [27] has as its system Enterovirus. Briefly: Antiviral activity against rhinovirus RV-5. Type of series: functional. In short, it runs like this:
as §1

The subject of series [28] is Enterovirus. Briefly: Antiviral activity against rhinovirus Polio 2. Type of series: functional. An outline of the steps:
as §3

The subject of series [29] is Coxsackievirus. Briefly: Antiviral activity against rhinovirus Coxsackie B3. It is filed as functional. An outline of the steps:
as §1

The subject of series [30] is Enterovirus. The series can be described thus: Antiviral activity against rhinovirus RV-44. It is filed as functional. In short, it runs like this:
as §1

Series [31] has as its system Enterovirus. Briefly: Compound was evaluated for inhibition of rhinovirus RV-Hanks at a dose of 50 ug/mL by < 50%. Type of series: functional.
Series [32] has as its system Enterovirus. The series can be described thus: Compound was evaluated for inhibition of rhinovirus RV-Hanks at a dose of 50 ug/mL by <50%. Type of series: functional.

For `N#Cc1cc([N+](=O)[O-])ccc1Oc1ccc(Cl)c(Cl)c1`, the Toxicity with HeLa is greater than 324 µM. Moreover, the Relative activity with Coxsackievirus [1] turned out to be 99.6; in the series with Enterovirus [23], 99.6; with Enterovirus [25], 319. In addition, the MIC50 against Coxsackievirus [2] is 0.52 µM (≈ 0.161 µg/mL); in the series on Enterovirus [22], 0.26 µM (≈ 0.0804 µg/mL); in the series on Enterovirus [24] it was 0.26 µM (≈ 0.0804 µg/mL). The MIC against Echovirus was 0.97 µM (≈ 0.3 µg/mL); against Mengo virus it was greater than 1.6 µM; with Enterovirus [3], 0.42 µM (≈ 0.13 µg/mL); with Enterovirus [5], less than 1 µM; in the series on Enterovirus [6], 0.81 µM (≈ 0.25 µg/mL); against Enterovirus [7], 3.2 µM (≈ 0.989 µg/mL). The MIC in the series with Enterovirus [8] is 0.81 µM (≈ 0.25 µg/mL); in the series with Enterovirus [9] it was 1.9 µM (≈ 0.587 µg/mL); against Enterovirus [10], 0.81 µM (≈ 0.25 µg/mL); against Enterovirus [11], 0.97 µM (≈ 0.3 µg/mL); with Enterovirus [12], 0.81 µM (≈ 0.25 µg/mL); with Enterovirus [13] it was 0.42 µM (≈ 0.13 µg/mL). For the same compound, the MIC against Enterovirus [14] is 0.97 µM (≈ 0.3 µg/mL); against Enterovirus [15], 0.81 µM (≈ 0.25 µg/mL); in the series on Enterovirus [16] it was 0.42 µM (≈ 0.13 µg/mL); with Enterovirus [17], 0.81 µM (≈ 0.25 µg/mL); against Enterovirus [18] it was 0.52 µM (≈ 0.161 µg/mL); against Enterovirus [19], less than 1.9 µM. Further, the MIC against Enterovirus [20] was less than 0.97 µM; against Enterovirus [21], 0.52 µM (≈ 0.161 µg/mL); against Coxsackievirus [26] it was 4.9 µM (≈ 1.51 µg/mL); in the series on Enterovirus [27], 2 µM (≈ 0.618 µg/mL); with Enterovirus [28], 1.9 µM (≈ 0.587 µg/mL); with Coxsackievirus [29], 4.9 µM (≈ 1.51 µg/mL). In the series with Enterovirus [30], this compound yielded an MIC of 0.81 µM (≈ 0.25 µg/mL). In the series on Enterovirus [4], this compound registered an Inhibition of 100%. The compound also gave an inhibition at 50 µg/mL with Enterovirus [31] of 0%.

Compound `N#Cc1ccc(Oc2ccc([N+](=O)[O-])cc2)nc1` registered an Inhibition in the series on Enterovirus [4] of 85%. Also, the inhibition at 50 µg/mL in the series with Enterovirus [32] amounted to 8%.

In turn, `N#Cc1cc([N+](=O)[O-])ccc1Oc1c(Cl)cccc1Cl` registered a Toxicity in the series on HeLa greater than 65 µM. Further, the figures for the Relative activity in the series on Coxsackievirus [1], with Enterovirus [23] and in the series with Enterovirus [25] were 0.8, 25 and 5.3, respectively. The MIC50 against Coxsackievirus [2] is 16.2 µM (≈ 5.01 µg/mL); in the series on Enterovirus [22], 0.52 µM (≈ 0.161 µg/mL); against Enterovirus [24] it was 3.9 µM (≈ 1.21 µg/mL).

In the series with HeLa, `CC(=O)c1ccc(Oc2ccc([N+](=O)[O-])cc2C#N)cc1` showed a Toxicity greater than 177 µM. The Relative activity with Coxsackievirus [1] turned out to be 0.68; in the series on Enterovirus [23], 1.2; in the series on Enterovirus [25], 0.59. Besides, the MIC50 with Coxsackievirus [2] came to 3.5 µM (≈ 0.988 µg/mL); against Enterovirus [22] it was 11.1 µM (≈ 3.13 µg/mL); in the series on Enterovirus [24], 22.2 µM (≈ 6.27 µg/mL).

For `Clc1ccc(Oc2ccc(Br)cn2)cc1Cl`, the Toxicity in the series with HeLa stood at 78 µM. The figures for the Relative activity in the series with Coxsackievirus [1], in the series on Enterovirus [23] and in the series with Enterovirus [25] were 6.5, 1.6 and 6.5, respectively. Also, the values for the MIC50 with Coxsackievirus [2], in the series with Enterovirus [22] and with Enterovirus [24] were 4 µM (≈ 1.28 µg/mL), 16 µM (≈ 5.1 µg/mL) and 4 µM (≈ 1.28 µg/mL), respectively.

For the compound `N#Cc1cc([N+](=O)[O-])ccc1Oc1cccc(Cl)c1Cl`, the Toxicity in the series on HeLa is greater than 65 µM. Besides, the Relative activity with Coxsackievirus [1] is 3.2; with Enterovirus [23], 50; with Enterovirus [25], 25. Also, the figures for the MIC50 with Coxsackievirus [2], in the series with Enterovirus [22] and with Enterovirus [24] were 8.1 µM (≈ 2.5 µg/mL), 0.26 µM (≈ 0.0804 µg/mL) and 0.52 µM (≈ 0.161 µg/mL), respectively.

`N#Cc1ccc(Oc2ccc(Cl)c(Cl)c2)nc1` had a Toxicity with HeLa of 377 µM. The Relative activity in the series with Coxsackievirus [1] is 13; in the series on Enterovirus [23], 2.7; with Enterovirus [25], 4.1. Also, the MIC50 amounted to 2 µM (≈ 0.53 µg/mL) with Coxsackievirus [2], 19 µM (≈ 5.04 µg/mL) against Enterovirus [22] and 5 µM (≈ 1.33 µg/mL) in the series on Enterovirus [24].

`N#Cc1cccnc1Oc1ccc(Cl)c(Cl)c1`: the Toxicity in the series on HeLa is greater than 189 µM. The Relative activity came out at 1.1 in the series on Coxsackievirus [1], 1.1 in the series on Enterovirus [23] and 0.55 in the series with Enterovirus [25]. The MIC50 against Coxsackievirus [2] came out at 12 µM (≈ 3.18 µg/mL); with Enterovirus [22], 24 µM (≈ 6.36 µg/mL); in the series on Enterovirus [24], 47 µM (≈ 12.5 µg/mL).

In turn, `N#Cc1cc([N+](=O)[O-])ccc1Oc1cc(Cl)ccc1Cl` returned a Toxicity with HeLa greater than 162 µM. Moreover, the Relative activity with Coxsackievirus [1] is given as 13; with Enterovirus [23], 25; with Enterovirus [25], 50. For the same compound, the MIC50 came to 2 µM (≈ 0.618 µg/mL) with Coxsackievirus [2], 0.52 µM (≈ 0.161 µg/mL) in the series with Enterovirus [22] and 0.26 µM (≈ 0.0804 µg/mL) in the series with Enterovirus [24].

(Values after ChEMBL document CHEMBL1123507, “Antipicornavirus activity of substituted phenoxybenzenes and phenoxypyridines” (J Med Chem, 1986).)
